Results from ChEMBL document CHEMBL1129527, “Synthesis, chromatographic resolution, and anti-human immunodeficiency virus activity of (+/-)-calanolide A and its enantiomers” (J Med Chem, 1996).

Tests used:
[1] = system: Avian myeloblastosis virus; assay: Inhibitory activity against Avian Myeloblastosis Virus Reverse Transcriptase (AMV RT); IA=inactive; format: functional
[2] = target: DNA-directed RNA polymerase subunit beta (Escherichia coli K-12) (UniProt P0A8V2); assay: Percent inhibition against RNA polymerase at dose 200 ug/mL
Sequence of DNA-directed RNA polymerase subunit beta (Escherichia coli K-12) (P0A8V2 whole entry, looked up): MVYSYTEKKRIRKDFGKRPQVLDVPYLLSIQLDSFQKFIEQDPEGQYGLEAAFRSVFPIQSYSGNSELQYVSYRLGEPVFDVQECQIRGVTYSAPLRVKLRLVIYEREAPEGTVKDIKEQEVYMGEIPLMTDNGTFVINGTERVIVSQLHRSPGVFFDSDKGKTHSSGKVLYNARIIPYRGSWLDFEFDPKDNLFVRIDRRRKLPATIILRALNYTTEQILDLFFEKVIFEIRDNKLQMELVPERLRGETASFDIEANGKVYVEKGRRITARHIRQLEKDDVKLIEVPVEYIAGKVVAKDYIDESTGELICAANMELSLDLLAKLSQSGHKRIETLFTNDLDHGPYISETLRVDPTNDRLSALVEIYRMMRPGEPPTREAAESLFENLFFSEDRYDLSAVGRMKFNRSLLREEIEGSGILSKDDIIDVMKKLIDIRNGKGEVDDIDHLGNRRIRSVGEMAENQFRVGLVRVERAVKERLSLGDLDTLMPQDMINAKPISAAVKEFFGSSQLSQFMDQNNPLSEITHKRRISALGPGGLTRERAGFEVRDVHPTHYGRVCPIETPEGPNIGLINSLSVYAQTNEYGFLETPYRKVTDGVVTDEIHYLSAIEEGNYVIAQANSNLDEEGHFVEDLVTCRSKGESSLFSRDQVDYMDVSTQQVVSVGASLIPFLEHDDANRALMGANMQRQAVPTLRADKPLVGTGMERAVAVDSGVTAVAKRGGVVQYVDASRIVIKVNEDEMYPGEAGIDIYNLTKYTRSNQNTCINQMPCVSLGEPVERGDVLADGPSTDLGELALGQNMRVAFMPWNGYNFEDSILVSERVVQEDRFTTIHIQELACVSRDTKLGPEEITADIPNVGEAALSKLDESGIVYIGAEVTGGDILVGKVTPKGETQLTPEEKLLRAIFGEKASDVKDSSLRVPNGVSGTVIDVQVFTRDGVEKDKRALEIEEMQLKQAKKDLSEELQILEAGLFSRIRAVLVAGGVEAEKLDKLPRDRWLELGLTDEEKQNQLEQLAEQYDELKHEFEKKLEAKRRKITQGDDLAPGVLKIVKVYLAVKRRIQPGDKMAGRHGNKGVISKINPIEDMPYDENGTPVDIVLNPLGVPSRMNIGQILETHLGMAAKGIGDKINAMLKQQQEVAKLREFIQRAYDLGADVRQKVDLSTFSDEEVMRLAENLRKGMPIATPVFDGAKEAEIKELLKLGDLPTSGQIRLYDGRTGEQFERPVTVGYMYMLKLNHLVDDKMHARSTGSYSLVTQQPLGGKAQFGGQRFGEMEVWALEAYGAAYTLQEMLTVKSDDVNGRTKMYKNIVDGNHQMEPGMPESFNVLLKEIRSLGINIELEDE
Summary of the method: (§1)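 RNA polymerase (0.5 unit) in Tris·HCl with 150 mM KCl, 10 mM MgCl2, 0.1 mM DTT, and BSA. Template was 41 µM native calf thymus DNA, with 80 µM each ATP, CTP and GTP, plus [3H]UTP. Compounds in DMSO were prescreened at 200 µg/mL. […] Percent inhibition = (1 − test/DMSO control) × 100.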

MT2 [3] = assay: (§2) Anti-HIV activity against HIV-I G910-6 strain in MT2 cell line; format: functional; details: Homo sapiens
Summary of the method: (§3)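 MT-2 cells in RPMI 1640 with 10% heat-inactivated FCS and 25 mM HEPES, infected at MOI ~0.03 TCID50/cell for 4 h at 37 °C, then washed. Seeded at 10^4 cells/mL. Compounds were diluted from DMSO to a top concentration of 100 µg/mL (≤0.25% DMSO), in triplicate with infected cells and duplicate with uninfected cells. MTT viability was read at day 7. EC50 protects against virus-induced killing; IC50 is cytotoxicity.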

MT2 [4] = assay: (§4) Anti-HIV activity against HIV-I H112-2 strain in MT2 cell line; format: functional; details: Homo sapiens; summary of the method: as §3
Nucleic Acid [5] = assay: Inhibitory activity against DNA polymerase beta; format: nucleic-acid assay
Summary of the method: (§5)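 Polymerase α or β (0.5 unit) in Tris·HCl with 5 mM KCl, 10 mM MgCl2, 1.5 mM DTT, BSA, and 12% glycerol. Template was 41 µM activated calf thymus DNA, with 80 µM each dATP, dCTP, dGTP and ATP, plus [3H]TTP. Compound was added in DMSO, duplicate wells, 37 °C. Incorporation was counted by scintillation. IC50 came from 10-point half-log dose–response curves.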

[6] = system: Avian myeloblastosis virus; assay: Percent inhibition against Avian Myeloblastosis Virus Reverse Transcriptase (AMV RT) at dose 200 ug/mL; format: functional
Nucleic Acid [7] = assay: Inhibitory activity against DNA polymerase alpha; IA=inactive; format: nucleic-acid assay; summary of the method: as §5
[8] = target: DNA-directed RNA polymerase subunit beta (Escherichia coli K-12, UniProt P0A8V2); assay: Inhibitory activity against RNA polymerase; IA=inactive; summary of the method: as §1
Sequence of DNA-directed RNA polymerase subunit beta (P0A8V2 whole entry): as the sequence (P0A8V2 whole entry, looked up) above

CCRF-CEM = assay: Anti-HIV activity against HIV-I RFII strain in CEM cell line; format: functional, cell-based; details: Homo sapiens
Summary of the method: (§6)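 CEM-SS cells in RPMI 1640 with 10% heat-inactivated FCS, infected at ~0.12 TCID50/cell for 4 h at 37 °C, washed, and seeded at 10^4 cells/mL. Drug dilutions from DMSO went up to 100 µg/mL, in triplicate on infected wells and duplicate on uninfected wells. MTT viability was measured after 6 days.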

MT2 [9] = assay: as §2; format: functional, cell-based; details: Homo sapiens; summary of the method: as §3
MT2 [10] = assay: Anti-HIV activity against HIV-I A17 strain in MT2 cell line; format: functional, cell-based; details: Homo sapiens; summary of the method: as §3
MT2 [11] = assay: as §4; format: functional, cell-based; details: Homo sapiens; summary of the method: as §3
MT2 [12] = assay: Anti-HIV activity against HIV-I IIIB strain in MT2 cell line; format: functional, cell-based; details: Homo sapiens; summary of the method: as §3
[13] = Therapeutic index is the ratio between IC50/EC50 of HIV-I IIIB strain in MT2 cell line; format: cell-based; details: human, MT2 cells infected with HIV-1 IIIB strain; read-out: TI; summary of the method: as §3
[14] = Therapeutic index is the ratio between IC50/EC50 of HIV-I RFII strain in CEM cell line; format: cell-based, CCRF-CEM; details: human, CEM cells infected with HIV-1 RFII strain; read-out: TI; summary of the method: as §6
[15] = Therapeutic index is the ratio between IC50/EC50 of HIV-I H112-2 strain in MT2 cell line; format: cell-based; details: human, MT2 cells infected with HIV-1 H112-2 strain; read-out: TI; summary of the method: as §3
[16] = Therapeutic index is the ratio between IC50/EC50 of HIV-I G910-6 strain in MT2 cell line; format: cell-based; details: human, MT2 cells infected with HIV-1 G910-6 strain; read-out: TI; summary of the method: as §3
[17] = Therapeutic index is the ratio between IC50/EC50 of HIV-I A17 strain in MT2 cell line; format: cell-based; details: human, MT2 cells infected with HIV-1 A17 strain; read-out: TI; summary of the method: as §3
[18] = system: Avian myeloblastosis virus; assay: Inhibitory activity against Avian Myeloblastosis Virus Reverse Transcriptase (AMV RT); inactive; format: functional

Compound	IC50 [1]	inhibition [2]	IC25 (MT2 [3])	IC25 (MT2 [4])	IC50 (Nucleic Acid [5])	inhibition at 200 µg/mL [6]	IC50 (Nucleic Acid [7])	IC50 [8]	EC50 (CCRF-CEM)	EC50 (MT2 [9])	EC50 (MT2 [10])	EC50 (MT2 [11])	EC50 (MT2 [12])	selectivity ratio [13]	selectivity ratio [14]	selectivity ratio [15]	selectivity ratio [16]	selectivity ratio [17]	IC50 [18]
CCCc1cc(=O)oc2c3c(c4c(c12)OC(C)(C)C=C4)O[C@@H](C)[C@H](C)[C@@H]3O [COSTATOLIDE]	Not Active	12.1%	3970 nM	4050 nM	214000 nM	16.8%	Not Active	Not Active											
CCCc1cc(=O)oc2c3c(c4c(c12)OC(C)(C)C=C4)O[C@@H](C)C(C)[C@@H]3O (mixture of isomers)	Not Active	27.8%			279000 nM	13.3%	Not Active	Not Active	486 nM	108 nM	297 nM	135 nM	108 nM						
Nc1ccn([C@H]2CC[C@@H](CO)O2)c(=O)n1 [ZALCITABINE]									189 nM	994 nM	331 nM	1560 nM	900 nM	93	250	166	213	408	
Cc1cn([C@H]2C[C@H](N=[N+]=[N-])[C@@H](CO)O2)c(=O)[nH]c1=O [ZIDOVUDINE]									23 nM		14 nM	37 nM	29 nM	1780	13100	3240		5960	
CCCc1cc(=O)oc2c3c(c4c(c12)OC(C)(C)C=C4)O[C@H](C)[C@@H](C)[C@@H]3O [CALANOLIDE A]		16%			205000 nM	20.6%	Not Active	Not Active	267 nM	27 nM	427 nM	107 nM	53 nM						Not Active
